Source: PubChem BioAssay
Shown are actives, neighbours in structure and some others; about 2.4% of the full set was active somewhere.
Cneo AK release: Cryptococcus neoformans cell lysis inducers, primary screen, AK release luminescence, single concentration | C. neoformans lysis, adenylate kinase release luminescence, 4 h; normalised: neutral wells 0, clomiphene wells 100 | lysis activity, % at 15 µM | actives 0.2% (n = 360,000);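 active = mean lysis activity across replicates of at least 80%, whatever share of replicates individually reach that level; inactive = mean lysis activity below 80%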
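Schedule: static 4 h at 37 °C with compound, 1 h detection; system: C. neoformans cells; benchmarks: Clomiphene as positive control; buffer or medium: fresh YPD medium; measure: luminescence rise reflecting yeast cell lysis; measured by: luminescent adenylate kinase detection reagent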
dFosB act: activators of delta FosB homodimer, primary screen, biochemical, fluorescence polarization, TAMRA-CDK5 oligo, single point | purified delta FosB; percent of positive-control signal above neutral wells | activation, % at 25 µM | actives 0.99% (n = 340,000) | AID 493131, 2011;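 active = mean activation above about 17%, with every replicate also reaching it, limit read from the data, passing the limit was not always enough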
Target sequence (P13346 whole entry, looked up): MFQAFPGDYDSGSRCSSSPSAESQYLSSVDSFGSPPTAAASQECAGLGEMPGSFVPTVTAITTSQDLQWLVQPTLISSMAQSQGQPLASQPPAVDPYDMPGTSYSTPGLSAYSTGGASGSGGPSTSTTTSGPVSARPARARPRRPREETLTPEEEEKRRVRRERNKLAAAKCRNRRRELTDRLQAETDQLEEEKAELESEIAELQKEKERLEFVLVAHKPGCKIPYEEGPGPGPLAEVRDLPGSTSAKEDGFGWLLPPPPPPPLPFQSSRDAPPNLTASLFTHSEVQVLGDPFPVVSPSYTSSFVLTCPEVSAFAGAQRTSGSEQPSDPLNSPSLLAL
Env fusion inh: inhibitors of HIV-1 Env-driven cell-cell fusion, primary screen, HeLa-JRFL effector, CEM21 target cells, luciferase. inhibition, % at 12.3 µM. actives 1.1% (n = 360,000). AID 651610, 2012;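 active = mean replicate inhibition score of at least 50 and every replicate individually at or above 50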;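 also: 0% = plate neutral controls and 100% = maraviroc near 300 nM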
INS-1E GSIS act: GLuc luminescence reporter in INS-1E cells, primary screen for activators of glucose-dependent secretion of insulin; actives 0.61% (n = 370,000); INS-1E GLuc reporter insulin secretion, 2-3 h; activation, % at 16.6 µM;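 active = lowest replicate activation of at least 40%, so every replicate reaches that level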;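 also: 0% = median of neutral control wells and 100% = median of IBMX positive control wells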
miR-122 sensor: miR-122 Renilla sensor signal increase in Huh7, primary screen, miR-122 inhibitor project, cell-based, single point, plate reader | Huh7 miR-122 Renilla luciferase sensor, 48 h; neutral wells = 0, positive control = 100 | activation (reporter increase), % at 12.5 µM | actives 0.3% (n = 340,000);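 active = mean replicate activation score at least 90 and every replicate individually at or above 90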;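 also: higher luciferase means less miR-122 activity so hits act as miR-122 inhibitors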
Rtt109 HAT inh: inhibitors of C. albicans Rtt109/Vps75 HAT, primary screen, biochemical, ThioGlo CoA-SH fluorescence, plate reader; Histone acetyltransferase RTT109 (Candida albicans (strain SC5314 / ATCC MYA-2876)), …; AID 540336, 2011; inhibition, % at 34.9 µM; actives 0.16% (n = 330,000); purified Rtt109/Vps75, 4 h;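 active = inhibition of at least 50% in every replicate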
Starred values were filed as active, the others as inactive; [ ] = remark or other dose.

For C[C@H](CO)N1C[C@H](C)[C@@H](CN(C)S(=O)(=O)c2ccccc2)Oc2c(NC(=O)Nc3cccc4ccccc34)cccc2C1=O the results were Cneo AK release 102.7*, Env fusion inh -5.0[16.7 µM], INS-1E GSIS act -11.2 and miR-122 sensor 52.3[16.7 µM].
`COc1ccccc1-c1nnc(SCC(=O)NCc2c(C)c(Cl)cc(C(C)C)c2O)o1` gave Cneo AK release 1.2, dFosB act -11.6, Env fusion inh 85.6*, INS-1E GSIS act -26.0 and miR-122 sensor 2.6.
Screening C[C@H]1CN([C@@H](C)CO)S(=O)(=O)c2ccc(C#CC3CC3)cc2O[C@H]1CN(C)Cc1cncnc1 returned Env fusion inh -0.2[16.7 µM], INS-1E GSIS act 1.2 and miR-122 sensor -3.8[16.7 µM].
`CCC(=O)N1[C@@H](CO)[C@@H](c2ccc(-c3ccccc3)cc2)[C@@H]1CNC(=O)COC` gave INS-1E GSIS act -6.7 and miR-122 sensor 0.0[16.7 µM].
Screening COc1cccc(CN(C(=O)Cc2c[nH]c3ccccc23)C(C(=O)NC2CCCCC2)c2cccs2)c1 (configuration not stated) returned Cneo AK release -2.4, dFosB act -15.0, Env fusion inh 90.7*, miR-122 sensor 240.2* and Rtt109 HAT inh 3.8.
`C[C@@H]1CN(C)C(=O)c2ccccc2O[C@H]1CN(C)C` gave INS-1E GSIS act 2.7.
Screening CCn1c(/C=C/N(C)c2ccccc2)[n+](CC)c2ccc(Cl)cc21 returned Cneo AK release -1.5, dFosB act -17.1, Env fusion inh 70.3*, INS-1E GSIS act -54.9, miR-122 sensor 3.8 and Rtt109 HAT inh 36.2.
Screening COCC(=O)N(C)C[C@@H]1Oc2ncc(-c3ccccc3C)cc2C(=O)N([C@H](C)CO)C[C@@H]1C returned Cneo AK release -0.2, Env fusion inh 0.5[16.7 µM], INS-1E GSIS act -3.4 and miR-122 sensor -3.0[16.7 µM].
For Cc1ccc(S(=O)(=O)N2CCCCC2)cc1NC(=O)c1cncc(Br)c1 the results were dFosB act -11.8, Env fusion inh 12.3, INS-1E GSIS act -3.2, miR-122 sensor 0.9 and Rtt109 HAT inh 10.6.
`CC(=O)c1ccc(NS(=O)(=O)c2ccc3c(c2)N(C(C)=O)CCO3)cc1` gave Cneo AK release 1.4, dFosB act -5.2, Env fusion inh -10.9, INS-1E GSIS act 11.9 and Rtt109 HAT inh 2.4.
For Cc1c(Cl)cccc1NC(=S)NCCc1ccc(Cl)cc1 the results were Cneo AK release 113.1*, dFosB act -4.7, Env fusion inh -19.9, INS-1E GSIS act -32.3, miR-122 sensor 6.9 and Rtt109 HAT inh 10.1.
CCCSc1ccc(-c2nn(-c3ccccc3)cc2/C=C(/C#N)C(=O)NCCCOC)cc1 was read as Cneo AK release 1.9, dFosB act 4.2, Env fusion inh 24.7, INS-1E GSIS act 49.9*, miR-122 sensor -2.1 and Rtt109 HAT inh -3.2.
Screening CC(=O)N1CCN(C(=O)c2ccc(NS(=O)(=O)c3cc(C)ccc3C)cc2)CC1 returned dFosB act -1.7, INS-1E GSIS act -1.0 and Rtt109 HAT inh -6.7.
Screening CO[C@@H]1CN(C)C(=O)c2ccc(NC(=O)c3cccc(F)c3)cc2OC[C@@H](C)N(C(C)=O)C[C@H]1C returned INS-1E GSIS act -2.0.
`Cc1ccc2sc(C)[n+](CCCS(=O)(=O)[O-])c2c1` gave dFosB act -5.4, Env fusion inh -3.6, INS-1E GSIS act -2.3 and Rtt109 HAT inh inconclusive.
For O=C(c1ccc(Cl)c(Cl)c1)N1CCC(=O)N(C(COCc2ccccc2)Cc2ccccc2)CC1 (configuration not stated) the results were Cneo AK release -1.3, dFosB act 6.0, Env fusion inh 86.1*, INS-1E GSIS act -25.5, miR-122 sensor -3.3 and Rtt109 HAT inh -2.2.
`Cc1ccc(CSc2nnc(CS(=O)Cc3ccc(Cl)cc3Cl)n2C)cc1` (configuration not stated) gave Cneo AK release -0.4, dFosB act -8.6, INS-1E GSIS act -7.1, miR-122 sensor -4.6 and Rtt109 HAT inh 6.8.
Screening NNC(=O)c1ccc(CSc2cccc3cccnc23)cc1 returned Cneo AK release -1.3, dFosB act -2.0, Env fusion inh -0.3, INS-1E GSIS act -2.5, miR-122 sensor 17.8 and Rtt109 HAT inh 2.9.
